Screening results deposited in PubChem BioAssay by Broad Institute.
T cruzi inh – blocks replication of Trypanosoma cruzi. T. cruzi beta-gal in NIH3T3, luminescence, 90 h. inhibition, % (no concentration beside the values). 1.4% of 300,000 active. AID 1885;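 active = mean inhibition across valid replicates above about 55%, limit read from the data; inconclusive = mean below that limit but half or more replicates reach it; inactive = mean below it, under half of replicates reach it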;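 also: signal also drops with host cell toxicity which is not excluded here; higher percent means less beta-gal luminescence so fewer parasites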
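System: mouse NIH/3T3 fibroblasts infected with β-gal-expressing T. cruzi Tulahuen C4 / Input: NIH/3T3 cells, 5,000 per well / Buffer or medium: Low-serum DMEM with 2% FBS / Probe or stimulus: 5000 reporter trypomastigotes per well / Schedule: ≥90 h infection period, 3 h prior cell attachment / Measured by: GalScreen luminescence, 60 min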
CaV13 ICDI inh – Disruptors of the CACNA1D IQ motif to Ca2+-dependent inactivation inhibitor domain association, primary screening, Förster resonance energy transfer in intact living … | HEK cells, CFP/YFP FRET ICDI-IQ, plate reader, 10 min; percent FRET-ratio fall versus neutral wells | inhibition, % at 12.3 µM | 0.098% of 340,000 active;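 active = mean replicate inhibition of at least 30% and at least 1% of replicates passing that level; inconclusive = only one of the two criteria is met; inactive = neither criterion is met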
HSF-1 act – increases HSF-1 driven luciferase reporter signal; NIH3T3-HGL HSF-1 luciferase reporter, MG132, 8 h; 100% = twice DMSO control signal; activation, % at 9 µM; 1.7% of 300,000 active; AID 504408;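 active = mean replicate activation of at least 50% with a set share of replicates each reaching 50%; inconclusive = only one of those two conditions met; inactive = mean below 50% and too few replicates reaching it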
PfHsp90 yeast 2 – growth inhibition of yeast expressing Plasmodium Hsp90; S. cerevisiae expressing PfHsp90, BacTiter-Glo ATP, 48 h; yeast lacking PDR1 and PDR3 efflux regulators; inhibition, % at 9.4 µM; 0.32% of 310,000 active;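 active = every replicate shows inhibition above about 80%, whatever the replicate mean, limit read from the data; inconclusive = mean inhibition reaches the set limit but some replicate falls short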
Glyco luc inh – N-linked glycosylation inhibition. D54 ERlucT glycosylation luciferase reporter, 24 h; percent of 100 nM tunicamycin response. reporter increase, % at 12.5 µM. 0.23% of 360,000 active. AID 588692;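 active = mean luciferase reporter signal, scaled so untreated is 0 and the glycosylation-blocking control 100, at or above a set limit in every replicate; inconclusive = mean reaches the limit but not every replicate does; inactive = mean below the limit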;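 also: luciferase carries N-glycosylation sites so blocking glycosylation raises the light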
PvdQ acylase – P. aeruginosa PvdQ acylase inhibition; purified PvdQ acylase, fluorescence plate reader; inhibition, % at 10 µM; 0.063% of 340,000 active; AID 488965; in the data active = inhibition above about 30%, passing the limit was not always enough; inconclusive = no clear call, values can overlap the other calls
A number is an active result; - = inactive; ? = inconclusive; . = not tested or not shown. In the library only some 3% were active in any assay of this set; here they are far more common.

SMILES	T cruzi inh	CaV13 ICDI inh	HSF-1 act	PfHsp90 yeast 2	Glyco luc inh	PvdQ acylase
COc1cccc(CN2CCN(Cc3cccn3-c3cccnc3)CC2CCO)c1 (stereo not given)	-	-	56.3	-	-	-
CC(=O)Nc1ccc2c(c1)nc(CCN1CCC(C)CC1)n2C	-	-	-	-	-	-
OCCNC(=S)NCCc1ccccc1	-	-	-	-	-	-
COc1cccc(C2Nc3ccccc3C(=O)N2c2ccc(F)cc2)c1O (stereo not given)	-	-	67	-	-	-
COCc1[nH]nc2c1C(c1ccc(F)cc1)N(Cc1ccccc1)C2=O (stereo not given)	.	-	.	.	.	.
O=C(/C=C/c1ccc(Cl)cc1Cl)N(Cc1ccc(Cl)cc1)C1CCS(=O)(=O)C1 (stereo not given)	-	.	-	-	-	-
COc1ccc(C(CNc2ccc(S(=O)(=O)N3CCCC3)cc2[N+](=O)[O-])N2CCCC2)cc1 (stereo not given)	59	-	-	-	-	-
Cc1cc(NC(=O)c2ccc(C)c(C)c2)no1	-	-	61.0	-	-	-
CCOC(=O)c1sc2nccc(N(C)C)c2c1N=CNOCc1c(F)cccc1Cl	69.9	-	-	-	-	-
CC1=C/C(=N\OS(=O)(=O)c2ccccc2)C(C(C)C)=CC1=O	.	.	.	104	-	-
O=[N+]([O-])c1ccc(CS(=O)c2ccccc2)cc1 (stereo not given)	.	-	.	-	-	-
Cc1cc(Br)cn2c(Cc3cccc(F)c3)c(-c3ccc(Cl)cc3)nc12	.	-	.	.	-	.
CC(=NNC(=S)Nc1ccccc1Cl)c1ccccn1	.	-	.	99	-	-
CC(=O)c1ccc(N2CCN(C(=O)c3ccc(Cn4c(=S)[nH]c5ccc(N6CCOCC6)cc5c4=O)cc3)CC2)cc1	70	-	-	-	-	-
COc1ccc(CNC(=O)c2nc(S(=O)(=O)Cc3ccccc3)ncc2Cl)cc1	-	-	248	-	-	-
Cc1nc2cc(-c3cccc(F)c3)nn2c(C)c1CCC(=O)NC(C)CCc1ccco1 (stereo not given)	-	.	-	-	-	-
Cn1c(SCC(=O)NC2CCCCC2)nnc1-c1ccccc1F	-	-	-	-	-	-
Cc1ccc(Cc2c(-c3ccc(F)cc3)nc3c(C)cc(Br)cn23)cc1	.	.	.	.	-	.
Clc1cccc(C[n+]2cc(-c3ccccc3)n3c2CCC3)c1	63.5	-	-	-	-	-
Cc1cccc2sc(N(CCN(C)C)C(=O)C3CCN(S(=O)(=O)c4cccs4)CC3)nc12	57	-	-	.	-	-
COc1ccc(/C=C/C(=O)c2cc(Cl)ccc2O)c(OC)c1	-	-	64.4	-	-	-
CC(C)c1ccc(C(=O)NCc2ccc(Cl)cc2)cc1	-	-	57.3	-	-	-
Cc1cc(CNC(=O)c2ccc3c(c2)OCO3)c2ccccc2n1	-	151.6	-	-	-	-
O=C(CSc1ccc(Cl)cc1)Nc1ccccc1	.	-	.	.	-	.
O=C(NC(=S)Nc1ccc(Cl)cn1)C(c1ccccc1)c1ccccc1	-	.	-	.	-	-
SMILES	T cruzi inh	CaV13 ICDI inh	HSF-1 act	PfHsp90 yeast 2	Glyco luc inh	PvdQ acylase
CCOC(=O)C1=C(C)Nc2ncnn2C1c1ccc2c(c1)OCO2 (stereo not given)	-	-	51.0	-	-	-
CNC[C@@H]1OCc2ccccc2-c2c(n(C)c3ccccc23)C(=O)N([C@@H](C)CO)C[C@@H]1C	.	-	.	.	.	.
COc1ccc(CCN2C(=O)CCC3=C2CCCC3=O)cc1OC	.	.	.	.	-	.
Cc1ccc(S(=O)(=O)Nc2cc(-c3nn(C)c(=O)c4ccccc34)ccc2N2CCOCC2)cc1	-	-	-	.	45	-
O=C1CN(C(=O)CN2CCN(S(=O)(=O)c3ccccc3F)CC2)c2ccccc2N1	.	-	.	.	-	.
Cc1nn(Cc2ccc(Cl)cc2)c(C)c1NC(=O)c1cc(-c2ccc3c(c2)OCO3)on1	56	-	-	-	-	-
c1cc(-c2cccs2)nc(-c2cccs2)c1	-	-	-	-	-	-
CCCOc1ccc(/C=C/c2[nH]c(=O)[nH]c(=O)c2[N+](=O)[O-])cc1OCC	-	-	-	-	-	-
N#C/C(=C\c1cccs1)C(=O)Nc1nccs1	-	-	60.0	-	-	-
COc1ccc(-c2cnc3c(-c4ccc(F)cc4)cnn3c2N)cc1	-	-	-	-	-	-
CCCCCCCCN1C(=O)[C@@H](CC(=O)NCc2ccc(C)o2)C[C@@]2(C(=O)OC)C1=C[C@H](C1CCCC1)O[C@@H]2C	.	-	.	.	.	.
Cc1nc(-c2ccc(NC(=O)C3CCCCC3)cc2)cs1	-	-	57	-	-	-
CN(C1=NS(=O)(=O)N=C(N(C)c2ccccc2)O1)c1ccccc1	.	-	.	.	-	.
CC(=O)Nc1ccc(NC(=O)c2ccc(Cn3cc(Cl)cn3)cc2)cc1	-	-	.	-	-	-
Cn1nnnc1SCCNCc1cccc2ccccc12	70	-	-	-	-	-
CCOC(=O)CSc1nc2cccnc2n1C	-	-	-	-	-	-
O=C1C2C(C(=O)N1CCc1ccccc1)C1C=CC2C12CC2 (stereo not given)	-	-	-	.	-	-
COc1cccc(CNc2ccc([N+](=O)[O-])cc2Cl)c1O	-	-	97	-	-	-
O=C(CCN1C(=O)/C(=C\c2cccs2)SC1=S)NC1=NCCS1	-	-	-	-	-	-
O=C(Nc1cccc(-n2cnnn2)c1)c1cc(Cl)ccc1Cl	-	-	-	-	33.5	-
O=C(Nc1ccc2c(c1)CCCN2C(=O)c1ccco1)c1cc([N+](=O)[O-])ccc1Cl	-	-	74.5	.	-	-
O=C(CCC(=O)c1ccc(F)cc1)Nc1cc(Cl)cc(Cl)c1	-	.	58	-	-	-
O=C(Oc1ccc(NC2=C(Cl)C(=O)c3ccccc3C2=O)cc1)c1ccc([N+](=O)[O-])cc1	63	.	-	-	-	-
C=CCNc1cccc2c1S(=O)(=O)N[C@H](Cc1ccccc1)CO2	.	-	.	.	.	.
Cc1ccc(-c2nc3c4ccccc4ccn3c2Cc2cccc(F)c2)cc1	.	-	.	.	.	.
Cc1cccc2c1NC(C)CC2C (stereo not given)	59	.	-	-	-	-
O=S(=O)(Nc1ccccc1O)c1ccc(-c2ccccc2)cc1	-	-	65.3	-	-	-
